Test results taken from paper PMC11500341 (Scientific Reports, 2024).
No end group written: not given here.

What was measured:
[1] = system: MDA-MB-231 cells; assay: Cell migration; format: cell-based; conditions: after 48 h and 72 h
Outline: (§1)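 Cells were seeded at 0.2 × 10^6 per 35 mm dish in DMEM with 10% FBS and left to adhere overnight at 37 °C in 5% CO2. Monolayers were scratched with a sterile pipette tip and imaged at time zero. They were then treated: control, 0.05% DMSO vehicle, three test compound levels, doxorubicin, and doxorubicin plus the top level. The scratched area was re-imaged at 24, 48 and 72 h.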

[2] = system: VEGF; assay: Western blot, VEGF expression; format: cell-based, human; conditions: MCF-7 and MDA-MB-231; after treatments
Outline: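 MCF-7 and MDA-MB-231 lysates were taken 48 h and 72 h after the treatment groups. Protein was quantified by BCA and 30 µg run on 10% SDS-PAGE, then transferred to PVDF. Membranes were blocked 2 h in 5% milk in TBS-T. Mouse anti-human VEGF (1:300, in 5% BSA TBS-T) was applied overnight at 4 °C, then 2 h at room temperature. Detection used HRP goat anti-mouse (1:4000) and ECL, with band densitometry.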

[3] = system: Caspase 3/7 in MDA-MB-231 cells; assay: Caspase glow 3/7 assay, MDA-MB-231; format: cell-based; conditions: p ≤ 0.0001
Outline: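 MDA-MB-231 cells were seeded at 5 × 10^3 per well and adhered overnight. They were exposed to the test compound (P1 75, P2 150, P3 300), Dox 0.2 or Dox + P3 for 24, 48 or 72 h. Caspase-Glo 3/7 reagent (substrate/luciferase) was added, followed by 30–60 min at 25 °C. Luminescence was then read.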

[4] = system: Caspase 3/7 in MCF-7 cells; assay: Caspase glow 3/7 assay, MCF-7; format: cell-based; conditions: p ≤ 0.0001
[5] = system: Rac1; assay: Western blot, Rac1 expression; format: cell-based, human; conditions: for % change of protein expression: vs CT; for Rac1 expression (in words): 48 and 72 h
Outline: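 MCF-7 cells (DMEM, 10% FBS) were treated per group for 48 and 72 h. Lysate protein was measured by BCA, and 30 µg was run on 10% SDS-PAGE and transferred to PVDF. Blots were blocked in 5% milk/TBS-T for 2 h. Rabbit anti-Rac1 (1:250) and GAPDH (1:500) antibodies were applied overnight at 4 °C, then 2 h at room temperature. HRP secondary (1:4000) and ECL detection followed, with band densitometry.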

[6] = system: MCF-7 cells; assay: Cell migration; format: cell-based; conditions: after 48 h and 72 h
Outline: as §1

[7] = system: breast-cancer cells; conditions: cited from earlier work
[8] = system: Rac1 and Tiam1 complex; conditions: cited from earlier work
[9] = system: LIMK1; assay: LIMK1 concentration in serum and tumor tissue of mice by SPR; format: in vivo, Swiss Albino mice; conditions: 300 μm FGDWS, Mean ± SD
[10] = system: MDA-MB-231 cells; assay: MTT cell viability assay, MDA-MB-231; format: cell-based; conditions: 24, 48 and 72 h
Outline: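 MDA-MB-231 cells (passage 28–33; DMEM with 10% FBS and 1% penicillin/streptomycin) were seeded at 5 × 10^3 per well and left overnight. Four test compound doses were added for 24, 48 or 72 h at 37 °C in 5% CO2. MTT (5 mg/ml solution) was added for 4 h, medium removed, formazan dissolved in DMSO and read at 570 nm. Results were expressed as percent viability.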

[11] = biological target: Rac1 (Homo sapiens, UniProt P63000); assay: SPR binding of peptide to immobilized Rac1
[12] = system: MCF-7 cells; assay: Annexin V-FITC / PI assay, flow cytometry, MCF-7; format: cell-based; conditions: 72 h
Outline: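 Test compound given to MCF-7 cells (0.2 × 10^6 per 35 mm dish) in these treatment groups: control, 0.05% DMSO vehicle, three test compound levels, doxorubicin, and doxorubicin plus the top level. Cells were trypsinized, washed twice in PBS and resuspended in binding buffer. Annexin V-FITC was added for 10 min, then PI (from a 50 µg/ml stock) for 20 min. Flow cytometry quadrants gave early apoptotic, late apoptotic, necrotic and healthy fractions.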

[13] = system: Phospho-p38α (Y-182); assay: Phospho-p38α concentration in serum and tumor tissue of mice by SPR; format: in vivo, Swiss Albino mice; conditions: 300 μm FGDWS, Mean ± SD, p-value 0.0001
[14] = system: MCF-7 cells; assay: MTT cell viability assay, MCF-7; format: cell-based; conditions: 24, 48 and 72 h
[15] = system: P38α; assay: p38α concentration in serum and tumor tissue of mice by SPR; format: in vivo, Swiss Albino mice; conditions: 300 μm FGDWS, Mean ± SD
[16] = system: HEK-293 cells; assay: MTT cell viability assay, HEK-293; format: cell-based; conditions: 25-500 μm FGDWS, 24, 48 and 72 h
Outline: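 HEK-293 cells (DMEM, 10% FBS, passage 28–33) were seeded at 4 × 10^3 per well and adhered overnight. Test compound was added at 25, 50, 100, 150, 300 and 500 for 24, 48 and 72 h at 37 °C, 5% CO2. MTT (5 mg/ml) was incubated for 4 h, medium removed and DMSO added. Absorbance at 570 nm gave percent viability.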

[17] = system: Phospho-Cofilin1 (S-3); assay: Phospho-Cofilin1 concentration in serum and tumor tissue of mice by SPR; format: in vivo, Swiss Albino mice; conditions: 300 μm FGDWS, Mean ± SD
[18] = system: Phospho-LIMK1 (T-508); assay: Phospho-LIMK1 concentration in serum and tumor tissue of mice by SPR; format: in vivo, Swiss Albino mice; conditions: 300 μm FGDWS, Mean ± SD
[19] = system: Rac1; assay: Rac1 concentration in serum and tumor tissue of mice by SPR; format: in vivo, Swiss Albino mice; conditions: tumor tissue lysate; 300 μm FGDWS; Mean ± SD; p-value 0.0001
[20] = system: MDA-MB-231 cells; assay: Annexin V-FITC / PI assay, flow cytometry, MDA-MB-231; format: cell-based
Outline: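 Cells were seeded at 0.2 × 10^6 per 35 mm dish and treated per group: control, vehicle (0.05% DMSO), test compound P1 75, P2 150, P3 300, Dox 0.2, or Dox + P3. They were then trypsinized, washed twice in PBS and resuspended in 1X binding buffer. Staining was annexin V-FITC for 10 min, then PI (50 µg/ml stock) for 20 min. Flow cytometry gave four-quadrant populations.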

[21] = system: Cofilin1; assay: Cofilin1 concentration in serum and tumor tissue of mice by SPR; format: in vivo, Swiss Albino mice; conditions: 300 μm FGDWS, Mean ± SD
[22] = MDA-MB-231, 48 h, P3 300 μm / Dox 0.2 μm / Dox + P3 0.2 μm + 300 μm
[23] = MDA-MB-231, 72 h, P3 300 μm / Dox 0.2 μm / Dox + P3 0.2 μm + 300 μm
[24] = MCF-7, 48 h, P3 300 μm / Dox 0.2 μm / Dox + P3 0.2 μm + 300 μm
[25] = MCF-7, 72 h, P3 300 μm / Dox 0.2 μm / Dox + P3 0.2 μm + 300 μm
[26] = tumor tissue lysate, p-value 0.001

COc1cccc2c1C(=O)c1c(O)c3c(c(O)c1C2=O)C[C@@](O)(C(=O)CO)C[C@@H]3O[C@H]1C[C@H](N)[C@H](O)[C@H](C)O1 [Dox, Doxorubicin, reference compound]
rate of cell proliferation and migration (ranking) [1]: slowest in Dox + P3 followed by Dox, P3, P2 and P1
VEGF expression (in words) [2]: downregulated after treatments with peptide and Dox
fold change in RLU with respect to control (caspase 3/7) [3, 22]: 0.84
fold change in RLU with respect to control (caspase 3/7) [3, 23]: 1.02
fold change in RLU with respect to control (caspase 3/7) [4, 24]: 1.64
fold change in RLU with respect to control (caspase 3/7) [4, 25]: 0.79
% change of protein expression [5, 24]: 13.13%
% change of protein expression [5, 25]: 43.31%
% change of protein expression [5, 22]: 32.57%
% change of protein expression [5, 23]: 31.39%
rate of cell proliferation and migration (ranking) [6]: slowest in Dox + P3 followed by Dox, P3, P2 and P1

CCN(CC)CCCC(C)Nc1nc(C)cc(Nc2ccc3nc(C)cc(N)c3c2)n1 (centres unmarked) [NSC23766]
cell cycle arrest and apoptosis [7]: induce G1 cell cycle arrest and apoptosis
inhibition of Rac1-Tiam1 interaction [8]: inhibits the interactions between Rac1 and Tiam1 complex

FGDWS [FGDWS]
LIMK1 concentration ([9]; serum, day 45, p-value 0.0001): 6.86 ± 1.46 ng/µL
LIMK1 concentration ([9]; tumor tissue lysate, p-value 0.005): 6.37 ± 1.04 ng/µL
cell viability, dose and time dependence [10]: decreased in dose dependent manner with time
Kd [11]: 807 nM
KA (association constant) ([11]; SPR, Rac1 immobilized on CM5 (4000 RU), BIAevaluation 3.0): 1.24e+06 M⁻¹
population of apoptotic cells, dose dependence [12]: increased with increasing FGDWS doses P1 to P3
Phospho-p38α concentration ([13]; serum, day 45): 2.66 ± 0.16 ng/µL
Phospho-p38α concentration ([13]; tumor tissue lysate): 2.77 ± 0.11 ng/µL
rate of cell proliferation and migration (ranking) [1]: slowest in Dox + P3 followed by Dox, P3, P2 and P1
cell viability, dose and time dependence [14]: decreased in dose dependent manner with time
VEGF expression (in words) [2]: downregulated after treatments with peptide and Dox
P38α concentration ([15]; serum, day 45, p-value 0.004): 3.13 ± 0.96 ng/µL
P38α concentration [15, 26]: 0.97 ± 0.06 ng/µL
toxic effect on normal cells [16]: no toxic effect
Phospho-Cofilin1 concentration ([17]; serum, day 45, p-value 0.006): 8.35 ± 1.15 ng/µL
Phospho-Cofilin1 concentration [17, 26]: 7.14 ± 1.34 ng/µL
fold change in RLU with respect to control (caspase 3/7) ([3]; MDA-MB-231, 48 h, P1 75 μm): 0.16
fold change in RLU with respect to control (caspase 3/7) ([3]; MDA-MB-231, 48 h, P2 150 μm): 0.25
fold change in RLU with respect to control (caspase 3/7) [3, 22]: 0.305
fold change in RLU with respect to control (caspase 3/7) ([3]; MDA-MB-231, 72 h, P1 75 μm): 0.35
fold change in RLU with respect to control (caspase 3/7) ([3]; MDA-MB-231, 72 h, P2 150 μm): 0.57
fold change in RLU with respect to control (caspase 3/7) [3, 23]: 0.65
Phospho-LIMK1 concentration ([18]; serum, day 45, p-value 0.008): 7.58 ± 2.25 ng/µL
Phospho-LIMK1 concentration [18, 26]: 8.01 ± 1.22 ng/µL
fold change in RLU with respect to control (caspase 3/7) ([4]; MCF-7, 48 h, P1 75 μm): 0.24
fold change in RLU with respect to control (caspase 3/7) ([4]; MCF-7, 48 h, P2 150 μm): 0.402
fold change in RLU with respect to control (caspase 3/7) [4, 24]: 0.93
fold change in RLU with respect to control (caspase 3/7) ([4]; MCF-7, 72 h, P1 75 μm): 0.33
fold change in RLU with respect to control (caspase 3/7) ([4]; MCF-7, 72 h, P2 150 μm): 0.47
fold change in RLU with respect to control (caspase 3/7) [4, 25]: 0.66
% change of protein expression ([5]; MCF-7, 48 h, P1 75 μm): 1.08%
% change of protein expression [5, 24]: 25.84%
% change of protein expression ([5]; MCF-7, 72 h, P1 75 μm): 12.74%
% change of protein expression [5, 25]: 31.23%
Rac1 expression (in words) ([5]; MCF-7): downregulated significantly with increase in concentration of peptide dose from P1 to P3
% change of protein expression ([5]; MDA-MB-231, 48 h, P1 75 μm): 21.41%
% change of protein expression [5, 22]: 36.01%
% change of protein expression ([5]; MDA-MB-231, 72 h, P1 75 μm): 15.03%
% change of protein expression [5, 23]: 48.31%
Rac1 expression (in words) ([5]; MDA-MB-231): downregulated significantly with increase in concentration of peptide dose from P1 to P3
Rac1 concentration [19]: 0.72 ± 0.02 ng/µL
rate of cell proliferation and migration (ranking) [6]: slowest in Dox + P3 followed by Dox, P3, P2 and P1
population of apoptotic cells, dose dependence ([20]; 72 h): increased with increasing FGDWS doses P1 to P3
apoptotic cell population ([20]; higher dose of peptide (P3 300 μm), or in combination with Dox): 38.3%
Cofilin1 concentration ([21]; serum, day 45, p-value 0.028): 2.68 ± 0.28 ng/µL
Cofilin1 concentration ([21]; tumor tissue lysate, p-value 0.0048): 2.83 ± 0.53 ng/µL
